Assay results gathered from unrelated publications.
Protocols differ between the studies behind these lines.
Target: Sodium-dependent noradrenaline transporter (SLC6A2, Homo sapiens, UniProt P23975)

| SMILES | assay | system | setting | inhibition [%] |
| --- | --- | --- | --- | --- |
| c1ccc(CCCC2CCN(CCCCn3nnnc3C(c3ccccc3)c3ccccc3)CC2)cc1 | transporter uptake, inhibitor | HEK293 | 1 µM | 73.9 |
| CCCNc1nc2ccccc2n1Cc1ccc(Cl)cc1 | ligand displacement | – | 10 µM | 21.9 |
| O[C@@H]1[C@H](O)[C@@H]2C[C@@H]2[C@H]1n1cnc2c(NCc3cccc(Cl)c3)nc(C#Cc3ccccc3)nc21 | ligand displacement, radioligand | – | 10 µM | 34 |
| c1ccc(C2CCN(CCCCn3nnnc3C(c3ccccc3)c3ccccc3)CC2)cc1 | transporter uptake, inhibitor | HEK293 | 1 µM | 66.3 |
| COc1ccc(-n2nc(OCCCN3CCCCC3)ccc2=O)cc1 | ligand displacement | – | 1 µM | 18.5 |
| COc1cc(NC(C)=O)c(Cl)cc1C(=O)Nc1nccs1 | cell-free assay | – | 10 µM | 1.8 |
| O=C1N=C(N2CCCCN2)S/C1=C\c1ccc(F)cc1O | ligand displacement, radioligand | – | 10 µM | < 10 |
| Clc1ccc(C(c2ccc(Cl)cc2)c2nnnn2CCCCN2CCC(Cc3ccccc3)CC2)cc1 | transporter uptake, inhibitor | HEK293 | 1 µM | 68.8 |
| Nc1ccc(-c2ccncc2)cc1NC(=O)N1CCCC1 | cell-free assay | – | 10 µM | 15 |
| O[C@@H]1[C@H](O)[C@@H]2C[C@@H]2[C@H]1n1cnc2c(NCc3cccc(Cl)c3)ncnc21 | ligand displacement, radioligand | – | 10 µM | 35 |
| Clc1ccc(C(c2ccc(Cl)cc2)c2nnnn2CCCN2CCC(Cc3ccccc3)CC2)cc1 | transporter uptake, inhibitor | HEK293 | 1 µM | 8.36 |
| COC(=O)c1ccc(-n2c(C)cc(C(=O)CSc3ccc(NC(C)=O)cc3)c2C)cc1 | ligand displacement, radioligand | – | 10 µM | 50 |
